A selection: hits, their analogues and other compounds. The true share with any hit is near 2.1%.
ARFGAP1 inh – rat ARFGAP1 inhibition | Q62848 | Arfgap1-stimulated ARF1 GTP hydrolysis, GDP FP detection | inhibition, % at 16.5 µM | actives 0.26% (n = 360,000);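 active means inhibition above a per-plate limit, mean inhibition of low control wells plus 3 SD, cut at about 25% in these data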;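 further: 0% = DMSO wells with enzyme and 100% = wells lacking Arfgap1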
Target sequence (Q62848 1-136 limits assumed): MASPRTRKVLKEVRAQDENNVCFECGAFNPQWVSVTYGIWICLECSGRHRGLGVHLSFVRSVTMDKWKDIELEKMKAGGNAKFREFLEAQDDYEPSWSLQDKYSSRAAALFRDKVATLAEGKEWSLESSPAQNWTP
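System: truncated rat Arfgap1 GAP domain / Benchmarks: high control wells lacking Arfgap1, low control full reaction with DMSO / Times: compound-enzyme preincubation 20 min, reaction 120 min, detection 60 min, 25 °C / Repeats: one replicate per compound / Also added: human ARF1(Δ1-17)-GTP substrate / Measured by: Tracer-displacement fluorescence polarization with EDTA stop, 620/688 nm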
A3A deaminase – blocks human APOBEC3A ssDNA deamination; AID 493011; recombinant A3A, FAM/TAMRA ssDNA deamination fluorescence; inhibition, % at 20 µM; actives 0.41% (n = 330,000);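 active means at least 40% inhibition at 20 µM here, with at most 30% in a related deaminase screen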;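 further: plate controls were A3A with DMSO for no effect and wells lacking A3A enzyme for full effect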
Target sequence (P31941 whole entry, looked up): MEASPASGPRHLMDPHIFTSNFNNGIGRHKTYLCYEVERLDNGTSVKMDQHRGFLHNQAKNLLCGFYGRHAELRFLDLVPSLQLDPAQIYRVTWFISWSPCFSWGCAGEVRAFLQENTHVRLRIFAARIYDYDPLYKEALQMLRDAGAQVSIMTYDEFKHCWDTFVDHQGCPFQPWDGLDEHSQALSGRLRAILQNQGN
Mot1-301 SUMO – blocks SUMOylation pathway, rescuing yeast Mot1-301 growth; S. cerevisiae Mot1-301 growth rescue, ATP luminescence, 38.5C; percent above DMSO median, 100 means doubled; growth rescue, % at 18.8 µM; actives 1% (n = 320,000);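 active means every valid replicate shows activation above 250% relative to neutral control wells; inactive means the rest, any valid replicate at or below 250%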;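 further: OY570 slx delta 5 strain wells were the positive control but not used for scaling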
Statin myotox sup – protects C2C12 myotubes from simvastatin toxicity; actives 0.78% (n = 330,000); rescue of ATP level, % at 7.49 µM; AID 602340; ATP luminescence, 48 h; scaled: DMSO 0, geranylgeraniol control 100;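 active means mean ATP rescue above about 67%, or every replicate alone reaching that limit, limit read from the data, passing the limit was not always enough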;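 further: myotubes were challenged with 10 µM simvastatin during compound exposure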
ASAP1 GAP inh – blocks human ASAP1-stimulated Arf1 GTP hydrolysis; Q9ULH1; GDP FP detection; inhibition, % at 16.5 µM; actives 0.19% (n = 360,000); AID 624377; in the data active means inhibition above about 25%;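 further: 0% = vehicle with enzyme and substrate and 100% = no enzyme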
APOBEC3G inh – inhibitors of human APOBEC3G DNA deaminase | Q9HC16 | AID 493012 | actives 0.28% (n = 330,000) | recombinant A3G, ssDNA deamination FAM/TAMRA fluorescence | inhibition, % at 20 µM;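 active means inhibition of at least 40% at 20 µM, with no more than 30% in the related APOBEC3A deaminase screen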;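 further: plate controls were DMSO wells with A3G for no effect and wells lacking A3G enzyme for full effect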
Target sequence (Q9HC16 whole entry, looked up): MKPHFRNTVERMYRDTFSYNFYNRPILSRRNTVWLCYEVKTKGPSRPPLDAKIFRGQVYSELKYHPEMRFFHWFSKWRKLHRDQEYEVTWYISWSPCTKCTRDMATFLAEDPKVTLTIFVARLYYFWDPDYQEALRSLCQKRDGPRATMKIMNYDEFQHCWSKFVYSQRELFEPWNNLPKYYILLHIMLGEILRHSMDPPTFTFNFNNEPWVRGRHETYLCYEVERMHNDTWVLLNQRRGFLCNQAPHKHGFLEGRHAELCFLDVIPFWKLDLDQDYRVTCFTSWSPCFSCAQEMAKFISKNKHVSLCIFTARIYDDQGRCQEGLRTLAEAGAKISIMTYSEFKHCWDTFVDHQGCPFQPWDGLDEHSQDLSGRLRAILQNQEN
ARFGAP1 confirm – rat ARFGAP1 inhibition, confirmed | shares compounds with ARFGAP1 inh | ARFGAP1-stimulated ARF1 GTP hydrolysis, GDP tracer FP | inhibition, % at 16.5 µM | actives 30% (n = 890);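 active means average inhibition over triplicates above the hit cutoff set in the earlier primary screen, cut at about 25% in these data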;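 further: 0% = Arfgap1 plus ARF1-GTP with DMSO and 100% = wells lacking Arfgap1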
* marks the source's active call; other numbers are inactive results; / = no result shown; + = active, no number.

SMILES	ARFGAP1 inh	A3A deaminase	Mot1-301 SUMO	Statin myotox sup	ASAP1 GAP inh	APOBEC3G inh	ARFGAP1 confirm
CNC[C@H]1Oc2ncc(C3=CCCC3)cc2C(=O)N([C@@H](C)CO)C[C@H]1C	/	/	/	17.8	/	/	/
O=C(Nc1ccc2oc(=O)ccc2c1)c1ccc(-c2cccc([N+](=O)[O-])c2)o1	70.8*	-2.6	16.9	/	62.5*	3.6	106.8*
COc1ccc(CNC(=O)C[C@@H]2C[C@@H]3c4cc(NC(=O)NC5CCCC5)ccc4O[C@@H]3[C@H](CO)O2)cc1	/	/	/	4.2	/	/	/
CCC(=O)Nc1ccc2c(c1)C(=O)N(C)C[C@@H](OC)[C@@H](C)CN(CCc1ccccc1)[C@H](C)CO2	/	/	/	5.7	/	/	/
O=[N+]([O-])c1cccc(/C=C/c2nc3ccc([N+](=O)[O-])cc3[nH]2)c1	25.0*	-0.4	-0.8	-27.6	6.9	-6.5	25.9*
CC(=O)c1cccc(NC(=O)CN(C)Cc2ccc(OC(F)F)cc2)c1	42.0*	7.5	0.6	-0.6	-10.2	4.1	-3.1
C[C@H]1CCCCO[C@H](CN(C)C(=O)C2CCCCC2)[C@@H](C)CN([C@@H](C)CO)C(=O)c2cc(NS(C)(=O)=O)ccc2O1	/	/	/	-7.4	/	/	/
Cc1ccc(S(=O)(=O)N2CCC(=O)N(CCOC(=O)Nc3ccc(C)c(C)c3)CC2)cc1	35.0*	2.4	0.5	1.9	13.1	11.1	0.5
C[C@@H]1CN([C@@H](C)CO)C(=O)Cc2cc(NC(=O)CCCCCC(=O)Nc3ccccc3N)ccc2O[C@@H]1CN(C)Cc1ccc(C(F)(F)F)cc1	/	/	/	-16.9	/	/	/
CC(C)NC(=O)N(C)C[C@H]1Oc2c(NS(=O)(=O)c3ccc(F)cc3)cccc2C(=O)N([C@H](C)CO)C[C@H]1C	/	/	/	2.2	/	/	/
Cc1ccsc1C(=O)OCC(=O)N1CCOCC1	34.9*	2.8	10.3	14.1	-15.6	1.8	-5.2
CCn1nc(NC(=O)c2cccnc2)c2cc3ccccc3nc21	26.7*	-1.6	-6.2	4.2	8.6	-4.6	7.9
CC(=O)NC[C@H]1[C@H](c2ccc(-c3cccnc3)cc2)[C@H](CO)N1C(=O)C1CCC1	/	/	/	-4.3	/	/	/
COc1ccccc1NS(=O)(=O)c1cc2c(cc1C)NC(=O)CO2	51.3*	-5.0	-10.1	1.9	15.2	-9.1	6.0
CCCN(CCC)CCNC(=O)c1cc2c(-c3ccc(Cl)cc3)nn(C)c2s1	28.4*	3.4	30.7	-10.1	7.2	1.1	6.1
O=C(Cc1cccnc1)N[C@@H]1CC[C@@H](CCn2cc(-c3ccccc3F)nn2)O[C@@H]1CO	/	/	/	4.8	/	/	/
C=CCN(CC=C)C(=S)Nc1ccc2nsnc2c1	32.5*	0.4	4.0	5.3	22.4	-4.3	3.2
CC(C)(C)c1cc[n+](-c2nc([O-])sc2C=O)cc1	27.2*	-0.7	-3.9	/	-2.5	-8.0	0.1
COc1cc(C(=O)Oc2ccccc2OC(=O)c2cc(OC)c(OC)c(OC)c2)cc(OC)c1OC	8.8	/	/	3.5	6.1	/	/
O=c1c2[nH]cnc2n(-c2cccc(F)c2)c(=O)n1Cc1ccccc1	24.6*	1.0	-2.5	18.1	0.6	-3.1	3.3
COc1ccc(S(=O)(=O)N(C)C[C@@H]2Oc3ccc(NC(=O)CCN4CCOCC4)cc3C(=O)N([C@H](C)CO)C[C@@H]2C)cc1	/	/	/	41.9	/	/	/
Cc1ccc(NC(=O)CN(C)C(=O)c2ccc(Sc3nncn3C)c([N+](=O)[O-])c2)cc1	+	-4.4	0.0	-8.8	2.7	-6.0	-2.5
COc1ccc(O)c(/C=N/Nc2nc(Nc3ccccc3)nc(-n3nc(C)cc3C)n2)c1	39.3*	-5.0	-8.0	/	10.6	-1.8	18.3
CCOC(=O)N1CCN(C(=O)CSc2nc(=O)n3cc(C)ccc3n2)CC1	40.4*	-5.0	4.4	/	19.6	2.0	38.3*
CC(C)NC(=O)N[C@H]1CC[C@H](CCNC(=O)C2CCCC2)O[C@H]1CO	/	/	/	1.3	/	/	/
SMILES	ARFGAP1 inh	A3A deaminase	Mot1-301 SUMO	Statin myotox sup	ASAP1 GAP inh	APOBEC3G inh	ARFGAP1 confirm
CO[C@@H]1CN(C)C(=O)c2ccc(NC(=O)C3CCCCC3)cc2OC[C@H](C)NC[C@@H]1C	/	/	/	-4.5	/	/	/
CCOc1ccc(NC(=S)Nc2ccc3nsnc3c2)cc1	26.4*	-4.3	30.9	/	22.1	-3.7	6.6
Cc1ccc(NC(=O)c2ccc(-n3cccn3)c([N+](=O)[O-])c2)cc1	-16.2	0.6	-3.6	2.4	-7.8	-5.3	/
Cc1ncsc1C(=O)N1N=C2/C(=C/c3ccccc3)CCCC2C1c1ccccc1 (centres undefined)	29.6*	2.8	10.4	-3.7	-6.0	1.3	-2.4
COc1ccc(/C=C/c2nc(N)nc(-c3ccccc3O)n2)cc1OC	29.6*	0.4	-12.0	/	21.3	-1.1	37.8*
CC(C)NC(=O)N[C@@H]1CC[C@@H](CC(=O)NCCN2CCCC2)O[C@@H]1CO	/	/	/	-3.1	/	/	/
CN(Cc1ccccc1)C(=O)CN1CCN(S(=O)(=O)c2ccccc2F)CC1	36.2*	/	/	4.0	-2.2	/	5.4
CC(=O)c1ccc(NC(=O)COC(=O)c2c3c(nc4ccccc24)/C(=C\c2cccs2)CCC3)cc1	32.0*	12.0	7.6	/	23.2	-3.6	19.5
O=c1c2[nH]cnc2n(-c2ccc(F)cc2)c(=O)n1Cc1ccccc1	-1.0	0.0	46.4	4.5	7.5	-6.0	/
CCOc1cc(/C=C/C(=O)Nc2ccc(C(=O)NCCN(CC)CC)cc2)ccc1OCC(C)C	27.6*	2.5	8.1	/	22.0	-8.9	25.6*
O=C(NCc1ccco1)c1ccc(NC(=O)C2COc3ccccc3O2)cc1 (centres undefined)	28.8*	0.3	212.0	-15.5	10.1	-6.3	6.4
CC(=O)N1CC[C@@H]2[C@H]1c1cc(-c3ccccc3)ccc1N(C)[C@H]2CO	/	/	/	4.2	/	/	/
C[C@@H]1CCCCO[C@@H](CN(C)S(=O)(=O)c2ccc(F)cc2)[C@@H](C)CN([C@H](C)CO)C(=O)c2cc(NS(C)(=O)=O)ccc2O1	/	/	/	-17.7	/	/	/
COc1ccc(NC(=O)CN(C)C(=O)c2cn(-c3ccccc3)nc2-c2ccc(Cl)cc2)cc1	26.6*	6.4	74.1	-10.3	1.1	-5.0	8.9
Cc1ccc2nc(SCC(=O)Nc3cccc(Cl)c3)nc(=O)n2c1	31.4*	-0.4	-23.6	-7.4	16.9	-7.9	50.4*
Cc1ccc(S(=O)(=O)N(C)C[C@H]2Oc3ccc(NS(=O)(=O)c4cn(C)cn4)cc3C(=O)N([C@@H](C)CO)C[C@H]2C)cc1	/	/	/	-2.8	/	/	/
NC(=O)CCn1c(C(=O)c2ccc(Cl)cc2)c2ccccc2[n+]1[O-]	4.8	-1.5	18.3	/	2.7	-10.9	/
CC1(C)CC(=O)C=C(NCCN2CCN(C(=O)Nc3ccc(Cl)cc3)CC2)C1	32.8*	2.1	-7.2	-6.5	-12.7	-4.7	-1.5
Cc1ccc(C)c(N(C(=O)Cn2nnc(-c3cccs3)n2)C(C(=O)NC2CCCC2)c2ccncc2)c1 (centres undefined)	31.3*	1.1	1.0	-67.4	-9.1	-1.9	-3.3
